Data published in ChEMBL document CHEMBL1152128, “Catalytic site-selective synthesis and evaluation of a series of erythromycin analogs” (2008).
In brackets after ≈: the same amount, converted by molar mass.

Experiments:
Staphylococcus aureus = assay: Antibacterial activity against Staphylococcus aureus ATCC 29213; assay type: functional
In short: (§1)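 Broth microdilution MIC in Mueller Hinton II broth, 384-well format, quadruplicate wells. The compound is serially diluted two-fold from DMSO stocks, with final concentrations half of 64 to 0.0625 µg/mL. The inoculum is a 0.5 McFarland culture diluted 100-fold, mixed 1:1 with compound to 20 µL per well. Plates are incubated 24 h at 35 °C. MIC is the lowest concentration with no visible growth; OD620 is also read.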

Enterococcus faecalis = assay: Antibacterial activity against Enterococcus faecalis ATCC 29212; assay type: functional; in short: as §1

| Compound | MIC (Staphylococcus aureus) [µg/mL] | MIC (Enterococcus faecalis) [µg/mL] |
| --- | --- | --- |
| CC[C@H]1OC(=O)[C@H](C)[C@@H](O[C@H]2C[C@@](C)(OC)[C@@H](OP(=O)(Oc3ccccc3)Oc3ccccc3)[C@H](C)O2)[C@H](C)[C@@H](O[C@@H]2O[C@H](C)C[C@H](N(C)C)[C@H]2OC(C)=O)[C@@](C)(O)C[C@@H](C)C(=O)[C@H](C)[C@@H](OC(=O)CCNC(=O)OC(C)(C)C)[C@@]1(C)O | > 32 | > 32 |
| CCC(=O)O[C@H]1[C@H](O[C@@H]2[C@@H](C)[C@H](O[C@H]3C[C@@](C)(OC)[C@@H](O)[C@H](C)O3)[C@@H](C)C(=O)O[C@H](CC)[C@](C)(O)[C@H](OC(=O)CC)[C@@H](C)C(=O)[C@H](C)C[C@]2(C)O)O[C@H](C)C[C@@H]1N(C)C | 32 (≈ 37.8 µM) | 32 (≈ 37.8 µM) |
| CCCCCCCC(=O)O[C@@H]1[C@@H](C)C(=O)[C@H](C)C[C@](C)(O)[C@H](O[C@@H]2O[C@H](C)C[C@H](N(C)C)[C@H]2O)[C@@H](C)[C@H](O[C@H]2C[C@@](C)(OC)[C@@H](OC(=O)CCCCCCC)[C@H](C)O2)[C@@H](C)C(=O)O[C@H](CC)[C@]1(C)O | > 32 | > 32 |
| CCCCCCCC(=O)O[C@H]1[C@H](O[C@@H]2[C@@H](C)[C@H](O[C@H]3C[C@@](C)(OC)[C@@H](O)[C@H](C)O3)[C@@H](C)C(=O)O[C@H](CC)[C@](C)(O)[C@H](OC(=O)CCCCCCC)[C@@H](C)C(=O)[C@H](C)C[C@]2(C)O)O[C@H](C)C[C@@H]1N(C)C | > 32 | > 32 |
| CCC(=O)O[C@@H]1[C@@H](C)C(=O)[C@H](C)C[C@](C)(O)[C@H](O[C@@H]2O[C@H](C)C[C@H](N(C)C)[C@H]2O)[C@@H](C)[C@H](O[C@H]2C[C@@](C)(OC)[C@@H](O)[C@H](C)O2)[C@@H](C)C(=O)O[C@H](CC)[C@]1(C)O | 16 (≈ 20.3 µM) | 32 (≈ 40.5 µM) |
| C=CCCC(=O)O[C@H]1[C@H](O[C@@H]2[C@@H](C)[C@H](O[C@H]3C[C@@](C)(OC)[C@@H](OP(=O)(Oc4ccccc4)Oc4ccccc4)[C@H](C)O3)[C@@H](C)C(=O)O[C@H](CC)[C@](C)(O)[C@H](OC(=O)CCC=C)[C@@H](C)C(=O)[C@H](C)C[C@]2(C)O)O[C@H](C)C[C@@H]1N(C)C | > 32 | > 32 |
| CC[C@H]1OC(=O)[C@H](C)[C@@H](O[C@H]2C[C@@](C)(OC)[C@@H](O)[C@H](C)O2)[C@H](C)[C@@H](O[C@@H]2O[C@H](C)C[C@H](N(C)C)[C@H]2OC(=O)CCNC(=O)OC(C)(C)C)[C@@](C)(O)C[C@@H](C)C(=O)[C@H](C)[C@@H](OC(=O)CCNC(=O)OC(C)(C)C)[C@@]1(C)O | > 32 | > 32 |
| C=CCCC(=O)O[C@@H]1[C@@H](C)C(=O)[C@H](C)C[C@](C)(O)[C@H](O[C@@H]2O[C@H](C)C[C@H](N(C)C)[C@H]2O)[C@@H](C)[C@H](O[C@H]2C[C@@](C)(OC)[C@@H](O)[C@H](C)O2)[C@@H](C)C(=O)O[C@H](CC)[C@]1(C)O | 16 (≈ 19.6 µM) | 32 (≈ 39.2 µM) |
| C=CCCC(=O)O[C@H]1[C@H](O[C@@H]2[C@@H](C)[C@H](O[C@H]3C[C@@](C)(OC)[C@@H](O)[C@H](C)O3)[C@@H](C)C(=O)O[C@H](CC)[C@](C)(O)[C@H](OC(=O)CCC=C)[C@@H](C)C(=O)[C@H](C)C[C@]2(C)O)O[C@H](C)C[C@@H]1N(C)C | 32 (≈ 35.6 µM) | > 32 |
| CC[C@H]1OC(=O)[C@H](C)[C@@H](O[C@H]2C[C@@](C)(OC)[C@@H](O)[C@H](C)O2)[C@H](C)[C@@H](O[C@@H]2O[C@H](C)C[C@H](N(C)C)[C@H]2O)[C@](C)(O)C[C@@H](C)C(=O)[C@H](C)[C@@H](O)[C@]1(C)O [ERYTHROMYCIN] | 1 (≈ 1.36 µM) | 2 (≈ 2.73 µM) |
| CCC(=O)O[C@H]1[C@H](O[C@@H]2[C@@H](C)[C@H](O[C@H]3C[C@@](C)(OC)[C@@H](OP(=O)(Oc4ccccc4)Oc4ccccc4)[C@H](C)O3)[C@@H](C)C(=O)O[C@H](CC)[C@](C)(O)[C@H](OC(=O)CC)[C@@H](C)C(=O)[C@H](C)C[C@]2(C)O)O[C@H](C)C[C@@H]1N(C)C | > 32 | > 32 |
| CCCCCCCC(=O)O[C@@H]1[C@@H](C)C(=O)[C@H](C)C[C@](C)(O)[C@H](O[C@@H]2O[C@H](C)C[C@H](N(C)C)[C@H]2O)[C@@H](C)[C@H](O[C@H]2C[C@@](C)(OC)[C@@H](O)[C@H](C)O2)[C@@H](C)C(=O)O[C@H](CC)[C@]1(C)O | 32 (≈ 37.2 µM) | 32 (≈ 37.2 µM) |
| CCCCCCCC(=O)O[C@H]1[C@H](O[C@@H]2[C@@H](C)[C@H](O[C@H]3C[C@@](C)(OC)[C@@H](OP(=O)(Oc4ccccc4)Oc4ccccc4)[C@H](C)O3)[C@@H](C)C(=O)O[C@H](CC)[C@](C)(O)[C@H](OC(=O)CCCCCCC)[C@@H](C)C(=O)[C@H](C)C[C@]2(C)O)O[C@H](C)C[C@@H]1N(C)C | > 32 | > 32 |
| CC[C@H]1OC(=O)[C@H](C)[C@@H](O[C@H]2C[C@@](C)(OC)[C@@H](O)[C@H](C)O2)[C@H](C)[C@@H](O[C@@H]2O[C@H](C)C[C@H](N(C)C)[C@H]2OC(C)=O)[C@@](C)(O)C[C@@H](C)C(=O)[C@H](C)[C@@H](OC(=O)CCNC(=O)OC(C)(C)C)[C@@]1(C)O | 32 (≈ 33.8 µM) | > 32 |
| CC[C@H]1OC(=O)[C@H](C)[C@@H](O[C@H]2C[C@@](C)(OC)[C@@H](O)[C@H](C)O2)[C@H](C)[C@@H](O[C@@H]2O[C@H](C)C[C@H](N(C)C)[C@H]2O)[C@@](C)(O)C[C@@H](C)C(=O)[C@H](C)[C@@H](OC(=O)CCNC(=O)OC(C)(C)C)[C@@]1(C)O | 32 (≈ 35.4 µM) | > 32 |
